Assay outcomes (PubChem BioAssay)
Shown are actives, neighbours in structure and some others; about 3.9% of the full set was active somewhere.
TAAR1 agonist – human TAAR1 agonism; Q96RJ0; CHO RD-HGA16 TAAR1, Fluo-8 calcium fluorescence; vehicle wells 0%, saturating PEA agonist 100%; activation, % at 3 µM; 360,000 compounds, 0.99% hits;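 active = activation above the mean activation of all test compounds in the run plus 3 SD, cut at about 38% in these data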
Target sequence (Q96RJ0 whole entry, looked up): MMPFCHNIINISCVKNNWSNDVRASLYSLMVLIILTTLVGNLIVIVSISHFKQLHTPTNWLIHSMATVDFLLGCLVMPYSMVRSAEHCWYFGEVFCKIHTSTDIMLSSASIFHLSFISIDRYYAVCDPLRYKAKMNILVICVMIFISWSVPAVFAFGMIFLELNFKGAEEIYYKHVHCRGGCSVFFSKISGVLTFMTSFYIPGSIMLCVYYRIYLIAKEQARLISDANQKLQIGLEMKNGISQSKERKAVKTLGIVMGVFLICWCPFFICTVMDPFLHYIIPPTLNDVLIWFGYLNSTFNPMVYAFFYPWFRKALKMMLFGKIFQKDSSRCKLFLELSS
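test system = CHO RD-HGA16 cells carrying human TAAR1 plus Gα16 | schedule = 17-24 h seeding, 75 min 37 °C dye, 30 min RT | compound dosing = 3 µM single concentration | control set = DMSO and PEA EC100 | replicates = n 1 | signal = Fluo-8 fluorescence, 5 s baseline then 140 s kinetic read | measure = percent activation vs PEA EC100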
ANO1 block – inhibitors of mouse TMEM16A calcium-activated chloride channel; HEK293 TMEM16A/YFP iodide influx fluorescence, ionomycin; 310,000 compounds, 1.2% hits; normalized B-score (activity score, 25-100; higher = stronger inhibition) at 10 µM; Q8BHY3;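 active = ratio plate-corrected score three or more library SD toward inhibition, starting fluorescence score within five deviations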;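 also: score derived from kinetic fluorescence span divided by baseline fluorescence per well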
TAAR1 antagonist – antagonists of human TAAR1; Q96RJ0; CHO RD-HGA16 TAAR1, Fluo-8 calcium fluorescence, antagonist; inhibition, % at 3 µM; 360,000 compounds, 1.5% hits; AID 624466;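 active = inhibition above a per-plate cutoff, the mean inhibition of test compounds on that plate plus 3 SD, cut at about 49% in these data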;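 also: 0% = DMSO plus EC80 beta-PEA response and 100% = DMSO alone without agonist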
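Test system: RD-HGA16 CHO cells with stable hTAAR1 and Gα16 / Probe or stimulus: EC80 β-phenethylamine stimulus / Times: seeding 17-24 h prior, 75-min 37 °C, 30-min RT dye loading / Detection: Fluo-8 calcium-sensitive fluorescence / Read-out basis: % inhibition scaled between DMSO and EC80 PEA controls / Repeats: singlicate, one well per test compound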
CRFBP-R2 block – CRF-BP/CRF-R2 complex antagonism; HEK293 CRF-R2/CRF-BP, CRF-induced calcium fluorescence; inhibition, % at 11.8 µM; 350,000 compounds, 0.59% hits;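 active = inhibition of the ligand-induced calcium signal above about 50% at the single tested concentration, limit read from the data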
CRFR2-BP ag – agonists of human CRF-binding protein/CRF-R2 receptor complex; AID 588473; 350,000 compounds, 0.46% hits; activation, % at 13.2 µM; HEK293 CRF-R2/CRF-BP, calcium dye fluorescence (FLIPR); percent of saturating CRF peptide response;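 active = activation of at least 50%, plus an integration ratio under a set limit after plate pattern correction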;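 also: plate controls were neutral control wells without compound for no effect and CRF at EC100 for full effect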
TMEM16A act – activators or potentiators of mouse TMEM16A chloride channel. AID 623877. HEK293 TMEM16A/YFP-H148Q/I152L, iodide quench fluorescence; hits give low values. B-score at 10 µM. 340,000 compounds, 0.3% hits;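 active = fluorescence-ratio B-score plate-corrected deviation score at least 3 library SD below zero, with starting fluorescence score within 5 deviations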;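 also: channel opened by trigger with iodide after compound preincubation; score built on the fluorescence ratio of max minus min over baseline; more negative score means more quench and so TMEM16A activation or potentiation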
TAAR1 ag confirm – confirmation of human TAAR1 agonists; shares compounds with TAAR1 agonist; CHO RD-HGA16 TAAR1, Fluo-8 calcium fluorescence; scaled: DMSO 0%, maximal phenethylamine 100%; activation, % at 3 µM; 2,400 compounds, 82% hits;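 active = activation above a cutoff set at the run's mean compound activation plus 3 SD, cut at about 39% in these data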
Ga16 ag counter – nonselective agonist in parental cells, TAAR1 agonist counter-screen; 2,400 compounds, 50% hits; CHO-Ga16 parental, Fluo-8 calcium fluorescence; normalized to maximal ATP response, DMSO zero; activation, % at 3 µM; shares compounds with TAAR1 agonist;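 active = activation above the run cutoff, the mean activation over all tested wells plus 3 SD, cut at about 12% in these data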;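 also: 0% = DMSO wells and 100% = maximal ATP response on the peak over basal ratio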
TAAR1 desensitize – counter-screen for human TAAR1 agonists: agonists that desensitize TAAR1 | shares compounds with TAAR1 agonist | CHO RD-HGA16 hTAAR1, Fluo-8 calcium, beta-PEA response inhibition | inhibition, % at 3 µM | 2,400 compounds, 46% hits | AID 651951;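 active = inhibition above the run cutoff, the mean inhibition of all test compounds plus 3 SD, cut at about 49% in these data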;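 also: beta-PEA stimulus applied at its EC80; loss of beta-PEA calcium signal after compound pretreatment read as receptor desensitization; 0% = DMSO with beta-PEA at EC80 and 100% = DMSO alone without agonist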
Ga16 nonsel ant – nonselective Ga16 antagonist in TAAR1 agonist counter-screen; AID 651952; CHO-Ga16 ATP-induced calcium, Fluo-8 fluorescence; 2,400 compounds, 39% hits; shares compounds with TAAR1 agonist; inhibition, % at 3 µM;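 active = inhibition above the plate's mean compound inhibition plus 3 SD, computed per plate, cut at about 22% in these data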;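 also: 0% = EC80 ATP with DMSO and 100% = DMSO wells without ATP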
* hit, by the source's call; i = inactive; · = no result shown.

SMILES	TAAR1 agonist	ANO1 block	TAAR1 antagonist	CRFBP-R2 block	CRFR2-BP ag	TMEM16A act	TAAR1 ag confirm	Ga16 ag counter	TAAR1 desensitize	Ga16 nonsel ant
Cc1cccc(C(=O)NNC(=S)NC(=O)c2cccs2)c1	142.3*	i	60.0*	-57.2	154.2*	i	120.5*	95.2*	74.7*	53.2*
CCN1CCN(CC(=O)N2N=C(c3cccs3)CC2c2ccc(OC)c(OC)c2)C(=O)C1=O (stereo unspecified)	1.0	i	-20.1	6.0	0.1	i	·	·	·	·
CSc1nc(-c2ccc(Cl)cc2)nn1S(=O)(=O)c1ccccc1	·	i	·	13.1	4.4	i	·	11.3	·	-4.0
O=C(O)/C=C/C(=O)NCCc1ccc(Cl)cc1	75.7*	i	44.2	-21.1	1.6	i	97.1*	6.6	66.8*	-3.9
Cc1ccn2c(CC(C)(C)C)c(-c3ccc(F)cc3)nc2c1	-1.9	·	-21.2	-16.1	-1.4	·	·	·	·	·
Cc1cc(=O)[nH]c2c(N=Nc3ccc(O)cc3)c(N)nn12	10.7	·	-5.7	3.0	0.4	i	·	·	·	·
CCOc1ccccc1Nc1cc(C)c2cccc(C)c2n1	0.8	i	-27.6	-7.9	0.6	i	·	·	·	·
Cc1ccc(/C=N\Nc2cn[nH]c(=O)c2Cl)cc1	40.8*	i	-2.3	-15.0	-1.9	i	62.2*	0.0	24.0	9.0
CCC(=O)n1nc(-c2ccc(Cl)cc2)nc1SC	43.8*	i	-28.2	2.4	-0.9	i	44.4*	1.4	4.7	-11.3
O=C(N=C1SC2CS(=O)(=O)CC2N1CCc1ccccc1)C1CC1 (stereo unspecified)	2.7	i	-10.8	6.1	0.1	i	·	·	·	·
CN1CCC(=C(c2ccccc2)c2ccc(Br)cc2)CC1	54.2*	i	-25.9	-53.5	7.0	i	62.6*	33.7*	16.8	19.4
CC[n+]1c(/C=C2\C=C(C)CC(C)(C)C2)sc2ccccc21	-0.7	i	-16.6	-7.1	-2.1	i	·	·	·	·
O=c1c2c(C(F)(F)F)cc(C(F)(F)F)nc2[nH]n1-c1ccccc1	19.8	i	-0.1	11.5	-1.3	i	·	·	·	·
CN(C)CC#Cc1cncc(C(=O)NNC(=O)Nc2ccc(Cl)cc2)c1	3.3	i	-8.4	15.8	-0.5	i	·	·	·	·
CC1CCC(NC(=O)C2CCC(CNc3c(N4CCCCC4)c(=O)c3=O)CC2)CC1 (stereo unspecified)	-0.4	i	-1.9	-0.1	-1.6	i	·	·	·	·
O=C(Nc1ccc(C2SCCS2)cc1)c1ccccc1	63.1*	i	46.2	-3.9	-1.1	·	61.6*	28.4*	47.7	36.3*
CC(C)[C@H](N)C(=O)NC[C@H]1CC[C@H](C(=O)N[C@@H](Cc2ccccc2)C(=O)O)CC1	3.4	i	4.9	-0.8	0.1	i	·	·	·	·
Cc1ccc(NC(=S)N2CCc3[nH]c4ccccc4c3C2)cc1	69.0*	i	64.5*	-21.4	1.0	i	49.0*	9.8	36.0	19.7
COc1ccccc1C(=O)NNC(=S)NC(=O)c1sc2ccccc2c1Cl	144.8*	100*	80.3*	-93.8	170.3*	-6.16*	139.6*	118.5*	105.7*	93.5*
